Measurements taken from ChEMBL document CHEMBL1146496, “Expanding the strategies in natural product studies of marine-derived fungi: a chemical investigation of penicillium obtained from deep water sediment” (J Nat Prod, 2004).
Values after ≈ are worked out from the molar mass of the structure shown.

Legend:
L1210 [1] = experiment: Cytotoxicity against mouse L1210 cells assessed as zone units at 11.6 mg/mL by disk diffusion soft agar colony formation assay; format: functional
Outline: (§1)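 Soft agar colony formation with disk diffusion. Sample dissolved in 250 µL DMSO; a 15 µL aliquot at the stated concentration is spotted on a cellulose disk laid on agar containing the cells. After incubation, the zone of colony inhibition is measured in zone units (200 zu = 6 mm). Activity is defined as ≥300 zu.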

MC-38 [2] = experiment: Cytotoxicity against mouse C38 cells assessed as zone units at 11.6 mg/mL by disk diffusion soft agar colony formation assay; format: functional; outline: as §1
[3] = Cytotoxicity against human H116 cells assessed as zone units at 11.6 mg/mL by disk diffusion soft agar colony formation assay; format: functional; outline: as §1
CCRF-CEM [4] = experiment: Cytotoxicity against human CEM cells assessed as zone units at 11.6 mg/mL by disk diffusion soft agar colony formation assay; format: functional; outline: as §1
[5] = Cytotoxicity against mouse CFU-GM cells assessed as zone units at 11.6 mg/mL by disk diffusion soft agar colony formation assay; format: cell-based; outline: as §1
MDA-MB-435 = experiment: Cytotoxicity against human MDA-MB-435 after 48 hrs by SRB assay; format: functional, cell-based; conditions: MDA-MB-435, 48 h
Outline: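 MDA-MB-435 cells plated and left to attach and grow 24 h, then exposed to compound or ethanol vehicle for 48 h. Cells fixed with 10% trichloroacetic acid, stained with 0.4% sulforhodamine B, absorbance read at 560 nm. Full dose–response in triplicate; IC50 (50% proliferation inhibition) taken from the linear portion of the log-dose–response curve.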

[6] = Cytotoxicity against human H125 cells assessed as zone units at 11.6 mg/mL by disk diffusion soft agar colony formation assay; format: functional; outline: as §1
[7] = Cytotoxicity against mouse CFU-GM cells assessed as zone units at 8.0 mg/mL by disk diffusion soft agar colony formation assay; format: cell-based; outline: as §1
MC-38 [8] = experiment: Cytotoxicity against mouse C38 cells assessed as zone units at 8.0 mg/mL by disk diffusion soft agar colony formation assay; format: functional; outline: as §1
L1210 [9] = experiment: Cytotoxicity against mouse L1210 cells assessed as zone units at 8.0 mg/mL by disk diffusion soft agar colony formation assay; format: functional; outline: as §1
[10] = Cytotoxicity against human H116 cells assessed as zone units at 8.0 mg/mL by disk diffusion soft agar colony formation assay; format: functional; outline: as §1
[11] = Cytotoxicity against human H125 cells assessed as zone units at 8.0 mg/mL by disk diffusion soft agar colony formation assay; format: functional; outline: as §1
L1210 [12] = experiment: Cytotoxicity against mouse L1210 cells assessed as zone units at 4.0 mg/mL by disk diffusion soft agar colony formation assay; format: functional; outline: as §1
MC-38 [13] = experiment: Cytotoxicity against mouse C38 cells assessed as zone units at 4.0 mg/mL by disk diffusion soft agar colony formation assay; format: functional; outline: as §1
CCRF-CEM [14] = experiment: Cytotoxicity against human CEM cells assessed as zone units at 4.0 mg/mL by disk diffusion soft agar colony formation assay; format: functional; outline: as §1
[15] = Cytotoxicity against human H116 cells assessed as zone units at 4.0 mg/mL by disk diffusion soft agar colony formation assay; format: functional; outline: as §1
[16] = Cytotoxicity against mouse CFU-GM cells assessed as zone units at 4.0 mg/mL by disk diffusion soft agar colony formation assay; format: cell-based; outline: as §1
[17] = Cytotoxicity against human H125 cells assessed as zone units at 4.0 mg/mL by disk diffusion soft agar colony formation assay; format: functional; outline: as §1
[18] = Cytotoxicity against human H116 cells assessed as zone units at 6.8 mg/mL by disk diffusion soft agar colony formation assay; format: functional; outline: as §1
[19] = Cytotoxicity against human H125 cells assessed as zone units at 6.8 mg/mL by disk diffusion soft agar colony formation assay; format: functional; outline: as §1
L1210 [20] = experiment: Cytotoxicity against mouse L1210 cells assessed as zone units at 6.8 mg/mL by disk diffusion soft agar colony formation assay; format: functional; outline: as §1
MC-38 [21] = experiment: Cytotoxicity against mouse C38 cells assessed as zone units at 6.8 mg/mL by disk diffusion soft agar colony formation assay; format: functional; outline: as §1
[22] = Cytotoxicity against mouse CFU-GM cells assessed as zone units at 6.8 mg/mL by disk diffusion soft agar colony formation assay; format: cell-based; outline: as §1
[23] = Cytotoxicity against mouse CFU-GM cells assessed as zone units at 6.0 mg/mL by disk diffusion soft agar colony formation assay; format: cell-based; outline: as §1
[24] = Cytotoxicity against human H125 cells assessed as zone units at 6.0 mg/mL by disk diffusion soft agar colony formation assay; format: functional; outline: as §1
MC-38 [25] = experiment: Cytotoxicity against mouse C38 cells assessed as zone units at 6.0 mg/mL by disk diffusion soft agar colony formation assay; format: functional; outline: as §1
[26] = Cytotoxicity against human H116 cells assessed as zone units at 6.0 mg/mL by disk diffusion soft agar colony formation assay; format: functional; outline: as §1
L1210 [27] = experiment: Cytotoxicity against mouse L1210 cells assessed as zone units at 6.0 mg/mL by disk diffusion soft agar colony formation assay; format: functional; outline: as §1

With `COC1=CC(=O)C(C)=C(C[C@H](C)O)C1=O` [ANSERINONE B] the Activity (L1210 [1]) was 700 Zone units, the Activity (MC-38 [2]) was 400 Zone units and the Activity [3] was 400 Zone units. It also gave an Activity (CCRF-CEM [4]) of 650 Zone units, an Activity [5] of 650 Zone units and an IC50 (MDA-MB-435) of 3.6 µg/mL (≈ 17.1 µM). The Activity [6] was 400 Zone units.
With `COC1=CC(=O)[C@]2(C)O[C@@]23CC(C)OC13O` (stereo partly drawn) [(+)-EPOXYSERINONE B] the Activity [7] was 400 Zone units, the Activity (MC-38 [8]) was 400 Zone units and the IC50 (MDA-MB-435) was > 10 µg/mL. For the same molecule, the Activity (L1210 [9]) was 250 Zone units, the Activity [10] was 200 Zone units and the Activity [11] was 50 Zone units.
In the case of `COC1=CC(=O)C(C)=C(C[C@H](C)OC=O)C1=O` [(+)-FORMYLANSERINONE B], the Activity (L1210 [12]) is reported as 550 Zone units, the Activity (MC-38 [13]) is reported as 250 Zone units and the Activity (CCRF-CEM [14]) is reported as 550 Zone units. The Activity [15] was 400 Zone units, the IC50 (MDA-MB-435) was 2.9 µg/mL (≈ 12.2 µM) and the Activity [16] was 600 Zone units. For the same molecule, the Activity [17] was 350 Zone units.
In the case of `COC1=CC(=O)[C@]2(C)O[C@@]23C[C@@H](C)O[C@@]13O`, the Activity [18] is reported as 0 Zone units, the Activity [19] is reported as 0 Zone units and the Activity (L1210 [20]) is reported as 50 Zone units. For the same molecule, the Activity (MC-38 [21]) was 200 Zone units, the IC50 (MDA-MB-435) was > 10 µg/mL and the Activity [22] was 0 Zone units.
`COC1=CC(=O)C(C)=C(CC(C)=O)C1=O` [ANSERINONE A] gave an Activity [23] of 150 Zone units, an Activity [24] of 50 Zone units and an Activity (MC-38 [25]) of 300 Zone units. It also gave an Activity [26] of 50 Zone units, an IC50 (MDA-MB-435) of 2.22 µg/mL (≈ 10.7 µM) and an Activity (L1210 [27]) of 300 Zone units.
